{"source": "ChEMBL document CHEMBL6134796", "about": "“Development and Evaluation of Indole-Based Phospholipase D Inhibitors for Lung Cancer Immunotherapy” (J Med Chem, 2025)", "key": {"[1]": {"assay": "Inhibition of PLD in human A549 cells measured after 1 hr by amplex red phospholipase D assay", "format": "cell-based"}, "[2]": {"target": "T1, Phospholipase D1 (Homo sapiens) (UniProt Q13393)", "T1 sequence (whole entry)": "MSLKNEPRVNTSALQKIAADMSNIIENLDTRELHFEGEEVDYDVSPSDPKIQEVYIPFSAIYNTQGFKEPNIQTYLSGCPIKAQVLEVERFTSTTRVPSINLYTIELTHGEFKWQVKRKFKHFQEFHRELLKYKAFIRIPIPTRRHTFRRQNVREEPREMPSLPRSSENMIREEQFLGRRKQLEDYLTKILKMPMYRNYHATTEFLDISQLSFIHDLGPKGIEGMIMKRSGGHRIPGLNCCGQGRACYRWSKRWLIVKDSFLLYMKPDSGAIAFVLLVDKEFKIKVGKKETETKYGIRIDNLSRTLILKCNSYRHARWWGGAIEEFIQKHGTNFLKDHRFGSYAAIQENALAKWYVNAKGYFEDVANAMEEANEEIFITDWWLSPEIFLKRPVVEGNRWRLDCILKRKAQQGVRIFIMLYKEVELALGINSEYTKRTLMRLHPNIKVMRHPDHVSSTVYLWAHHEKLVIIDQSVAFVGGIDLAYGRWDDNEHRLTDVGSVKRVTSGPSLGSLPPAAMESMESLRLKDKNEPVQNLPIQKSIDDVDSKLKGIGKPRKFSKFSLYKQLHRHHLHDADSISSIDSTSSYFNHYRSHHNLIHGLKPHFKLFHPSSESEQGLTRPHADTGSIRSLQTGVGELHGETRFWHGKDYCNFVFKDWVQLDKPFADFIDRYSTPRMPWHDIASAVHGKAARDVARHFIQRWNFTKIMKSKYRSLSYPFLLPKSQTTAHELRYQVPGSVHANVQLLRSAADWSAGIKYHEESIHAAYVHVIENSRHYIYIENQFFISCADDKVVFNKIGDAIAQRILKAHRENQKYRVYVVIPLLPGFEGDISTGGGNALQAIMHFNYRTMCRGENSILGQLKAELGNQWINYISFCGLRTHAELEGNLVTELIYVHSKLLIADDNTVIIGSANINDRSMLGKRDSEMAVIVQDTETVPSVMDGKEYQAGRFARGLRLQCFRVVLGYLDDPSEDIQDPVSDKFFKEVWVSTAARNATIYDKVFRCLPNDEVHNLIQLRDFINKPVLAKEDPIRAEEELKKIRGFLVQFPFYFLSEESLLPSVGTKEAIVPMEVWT", "assay": "Inhibition of PLD1 (unknown origin) overexpressed in human A549 cells", "format": "cell-based", "outline": "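A549 cells transfected with wild-type PLD1, PLD1 mutants (L425A, F614A, F789A) or PLD2, then compound-treated. PLD activity measured as [3H]phosphatidylbutanol formed in the presence of 1-butanol after [3H]myristic acid labeling, expressed as % of total lipid cpm. At least three independent experiments.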"}, "A549": {"test_system": "A549", "assay": "Cytotoxicity against human A549 cells assessed as increase in cell death rate by WST-1 assay", "format": "functional, cell-based", "settings": "time 2-48 hrs"}, "[3]": {"test_system": "Lewis lung carcinoma cell line", "assay": "Antitumor activity against mouse Lewis lung carcinoma cell line allografted in male C57BL/6 mouse model assessed as reduction in tumor formation at 10 mg/kg, po measured every other day for 3 weeks", "format": "functional, organism-based", "outline": "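Syngeneic model: 6-week-old male C57BL/6 mice given 3 × 10^5 LLC cells in 50 μL PBS subcutaneously in the flank. At day 7, mice were randomized to vehicle PO daily or 10 mg/kg PO every other day for 3 weeks. Caliper volume was taken every 2 days as ([…])/2, with tumor weight at end. Spleen size and weight were recorded. Ki67 and cleaved caspase-3 were scored by IHC (DAB, hematoxylin).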"}, "[4]": {"assay": "Toxicity in male C57BL/6 mouse assessed as effect on body weight at 10 mg/kg, po measured every other day for 3 weeks", "format": "organism-based", "settings": "in vivo, 504 h"}, "Mus musculus": {"test_system": "Mus musculus", "assay": "In vivo inhibition of KRAS activation in male C57BL/6 mouse allografted with mouse Lewis lung carcinoma cell line assessed as decrease in Akt phosphorylation at 10 mg/kg, po", "format": "functional, organism-based"}, "[5]": {"target": "T2, Phospholipase D1 (Mus musculus) (UniProt Q9Z280)", "T2 sequence (whole entry)": "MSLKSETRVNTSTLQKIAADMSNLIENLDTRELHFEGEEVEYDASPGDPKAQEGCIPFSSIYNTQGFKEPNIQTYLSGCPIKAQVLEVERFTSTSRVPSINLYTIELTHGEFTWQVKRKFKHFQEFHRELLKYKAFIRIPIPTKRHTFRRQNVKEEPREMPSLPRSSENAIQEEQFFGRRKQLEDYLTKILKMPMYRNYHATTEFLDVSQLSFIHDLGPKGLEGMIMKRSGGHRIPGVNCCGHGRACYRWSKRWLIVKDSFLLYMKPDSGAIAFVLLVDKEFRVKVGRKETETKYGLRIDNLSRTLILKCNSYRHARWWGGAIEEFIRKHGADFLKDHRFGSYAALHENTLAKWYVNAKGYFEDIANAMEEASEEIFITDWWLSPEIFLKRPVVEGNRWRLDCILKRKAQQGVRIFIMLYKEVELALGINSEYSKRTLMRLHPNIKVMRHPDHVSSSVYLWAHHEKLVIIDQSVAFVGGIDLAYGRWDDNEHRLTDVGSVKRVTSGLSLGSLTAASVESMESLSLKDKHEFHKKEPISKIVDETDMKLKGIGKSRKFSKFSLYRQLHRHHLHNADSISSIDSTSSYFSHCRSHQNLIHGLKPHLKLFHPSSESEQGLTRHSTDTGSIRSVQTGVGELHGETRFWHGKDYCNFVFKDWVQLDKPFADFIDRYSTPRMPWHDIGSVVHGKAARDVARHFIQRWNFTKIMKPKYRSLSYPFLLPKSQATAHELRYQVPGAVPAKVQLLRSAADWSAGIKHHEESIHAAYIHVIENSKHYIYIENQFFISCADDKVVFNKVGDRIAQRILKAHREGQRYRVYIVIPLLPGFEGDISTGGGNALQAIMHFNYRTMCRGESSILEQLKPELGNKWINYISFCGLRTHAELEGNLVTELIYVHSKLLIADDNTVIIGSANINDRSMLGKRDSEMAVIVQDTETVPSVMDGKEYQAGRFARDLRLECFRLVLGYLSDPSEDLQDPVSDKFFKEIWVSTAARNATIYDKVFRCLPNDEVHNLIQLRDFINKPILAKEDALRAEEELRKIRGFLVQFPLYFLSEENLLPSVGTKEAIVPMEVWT", "assay": "In vivo inhibition of PLD1 in male C57BL/6 mouse allografted with mouse Lewis lung carcinoma cell line assessed as increase in calreticulin expression at 10 mg/kg, po by immunofluorescence analysis", "format": "functional, organism-based"}, "[6]": {"target": "T2, Phospholipase D1 (Mus musculus)", "assay": "In vivo inhibition of PLD1 in male C57BL/6 mouse allografted with mouse Lewis lung carcinoma cell line assessed as increase in CD8+T cell population at 10 mg/kg, po by immunofluorescence analysis", "format": "functional, organism-based", "outline": "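Same LLC syngeneic C57BL/6 model, 10 mg/kg PO every other day for 3 weeks. Tumor tissues were stained by immunofluorescence for CD80+ and CD163+ cells, CD8+ T cells, and CD4+/IL-17+ and Treg populations. Nuclei were counterstained with 1 μM Hoechst 33342 and imaged by confocal microscopy.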"}}, "note": "Activity calls are given as the source filed them. The rule behind the calls is not given here."}
{"smiles": "O=C(CCc1c[nH]c2ccccc12)Nc1cc(C(F)(F)F)cc(C(F)(F)F)c1", "values": [{"measurement": "IC50", "setting": "[1]", "result": 1970, "unit": "nM"}, {"measurement": "inhibition", "setting": "[2]", "result": "Active"}, {"measurement": "Activity", "setting": "A549", "result": "Time-dependent-effect"}, {"measurement": "Activity", "setting": "[3]", "result": "Active"}, {"measurement": "Activity", "setting": "[4]", "result": "Non-toxic"}, {"measurement": "inhibition", "setting": "Mus musculus", "result": "Active"}, {"measurement": "inhibition", "setting": "[5]", "result": "Active"}, {"measurement": "inhibition", "setting": "[6]", "result": "Active"}]}
